Assay results taken from publication PMC6290999 (Journal of controlled release : official journal of the …, 2017).

Assays:
HuH7 cells [1] = assay: Focus formation assay; format: cell-based, human; details: 72 h treatment, then 10~14 days; vs control cells
Method in brief: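 HuH7 seeded at 500 or 2000 cells/well in 12- or 6-well plates, cultured overnight, then treated 72 h with blank PLLA particles, free drug or drug-loaded PLLA particles. Medium then replaced and cells grown 10~14 days. Fixed and stained with 0.5% methylene blue in methanol; colonies above 50 cells counted. Focus area given as % of untreated control; triplicates.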

shPin1–PLC cells = assay: Cell viability assay; format: cell-based, human; details: 20 μM; 24 h, 48 h, 72 h
Method in brief: (§1)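 Stable lines made by lentiviral pLKO.1 shRNA (PIN1 or scrambled) produced in 293T with pVSVG, pREV and pMDL helpers. PLC cells were infected, selected with 1 μg/mL puromycin and checked by Western blot. Viability read by MTT: 3 h incubation, DMSO solubilisation, 490 nm, expressed as OD sample/OD control × 100.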

shV–PLC cells = assay: Cell viability assay; format: cell-based, human; details: 20 μM; 24 h, 48 h, 72 h
Method in brief: as §1

HuH7 cells [2] = assay: Cell viability assay; format: cell-based, human; details: 0 to 40 μM ATRA; 24 h, 48 h, 72 h
Method in brief: (§2)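 Seeded in 96-well plates at 3000 (HuH7) or 6000 (PLC) cells/well in DMEM or MEM with 10% FBS and cultured overnight. Treated with blank PLLA particles, free drug or drug-loaded PLLA particles; untreated control. MTT (5 mg/mL stock) added for 3 h, formazan dissolved in DMSO, absorbance read at 490 nm. Viability = OD sample/OD control × 100; IC50 calculated from inhibition rates.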

[3] = Weight of mice in xenograft experiment; format: in vivo, BALB/c nu/nu mice; details: 3 weeks treatment
Method in brief: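 Male BALB/c nu/nu mice bore subcutaneous hind-limb HuH7 xenografts (4 × 10⁶ cells) and were randomised at about 50 mm³. Groups received saline, free drug (ethanol diluted in corn oil), blank PLLA particles, slow-release pellet, or drug-loaded particles in saline. Dosing was i.p. at 15 mg/kg drug, twice weekly for three weeks. Body weight recorded weekly.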

HuH7 cells [4] = assay: Cell cycle and apoptosis analysis; format: cell-based, human; details: 10 μM and 20 μM ATRA, 72 h
Method in brief: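 HuH7 seeded at 0.9 × 10⁴ cells/cm², cultured overnight, then given blank PLLA particles (0.25 mg/mL), free drug (10 and 20 μM) or drug-loaded PLLA particles (10 and 20 μM drug) for 72 h; untreated cells as control. Trypsinised cells fixed in 70% ethanol (4°C, 2 h), stained with propidium iodide (30 min, 37°C, dark) using a kit, then analysed by flow cytometry.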

PLC cells = assay: Cell viability assay; format: cell-based, human; details: 0 to 40 μM ATRA; 24 h, 48 h, 72 h
Method in brief: as §2

[5] = system: normal human liver L-02 cells; assay: Cell viability assay; format: cell-based; details: even at 20 μM
Pin1 [6] = target: T1, Pin1 (Homo sapiens, UniProt Q13526); assay: Pin1 and substrate expression in xenograft tumors; format: in vivo, BALB/c nu/nu mice; details: immunofluorescence staining, 3 weeks treatment
T1 sequence (Q13526 whole entry): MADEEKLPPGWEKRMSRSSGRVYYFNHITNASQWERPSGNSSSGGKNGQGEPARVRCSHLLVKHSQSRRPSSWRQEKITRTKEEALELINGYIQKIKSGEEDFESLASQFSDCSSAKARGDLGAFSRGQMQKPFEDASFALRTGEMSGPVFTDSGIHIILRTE
Method in brief: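 Male nude mice carried subcutaneous hind-limb HuH7 xenografts (4 × 10⁶ cells) and were treated for three weeks. Frozen tumour sections (10 μm) fixed in acetone 10 min, permeabilised and blocked with 1% Triton X-100 plus 10% donkey serum for 40 min. Primary antibodies (PIN1, Ki67) applied 24 h at 4°C, secondary 1 h at room temperature, DAPI nuclear stain.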

shV–HuH7 cells = assay: Cell viability assay; format: cell-based, human; details: 20 μM, 72 h
[7] = under physiological conditions ref 41; cited from earlier work
Pin1 [8] = target: T1, Pin1; assay: Western blotting of Pin1 and its substrates in HCC cells; format: cell-based; details: 72 h; for Pin1 expression: 20 μM ATRA
Method in brief: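 PIN1-shRNA or scrambled-shRNA HuH7 and PLC lines were made by lentiviral transduction with 1 μg/mL puromycin selection. Lysates prepared in RIPA and quantified by BCA, run on SDS-PAGE and transferred to PVDF. Blocked in 5% milk, probed with anti-Pin1 (1:3000) then HRP secondary, detected by chemiluminescence; β-actin as loading control.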

shPin1–HuH7 cells = assay: Cell viability assay; format: cell-based, human; details: 20 μM

Weights of mice vs saline group [3]: did not induce significant changes
Expression of Pin1 and Ki67 in tumors vs saline group (Pin1 [6]): did not induce obvious changes
Expression of Pin1 and its substrates (β-catenin, c-JUN, NF-κB, Cyclin D1, CDK2, CDK6) (Pin1 [8]; HuH7 and PLC cells, 5-20 μM ATRA): obvious dose-dependent down-regulations
Pin1 expression (Pin1 [8]; shPin1–HuH7 and shPin1–PLC cells): did not affect
Pin1 expression (Pin1 [8]; shV–HuH7 and shV–PLC cells): significantly down-regulated
Structure (SMILES): CC1=C(/C=C/C(C)=C/C=C/C(C)=C/C(=O)O)C(C)(C)CCC1 [ATRA, all-trans retinoic acid]
Number and area of foci (HuH7 cells [1]): significant dose-dependent reductions
Decrease of cell viability (shPin1–PLC cells): did not decrease cell viability
Inhibition on cell viability (shV–PLC cells): significant time-dependent inhibition
Inhibition on HuH7 cell viability (HuH7 cells [2]): Dose-dependent inhibition
Apoptosis (HuH7 cells [4]): did not induce significant apoptosis
Proportion of cells in G0/G1 phase (HuH7 cells [4]): significantly increased
Proportion of cells in G2/M phase (HuH7 cells [4]): decreased
Inhibition on PLC cell viability (PLC cells): dose-dependent inhibition
Inhibition on viability of L-02 cells [5]: no significant inhibition
Decrease of cell viability (shV–HuH7 cells): approximately 36%
Inhibition on cell viability (shV–HuH7 cells; 24 h, 48 h): very significant (p < 0.001) time-dependent inhibition
Aqueous solubility [7]: 0.21 µM
Decrease of cell viability (shPin1–HuH7 cells; 24 h and 48 h): did not decrease cell viability
Reduction of cell viability (shPin1–HuH7 cells; 72 h): about 15%
